Screen size: about 340,000 compounds; about 3,000 (0.88%) were called active.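 Rule for the calls: active = inhibition above about 50% at 20 µM (limit read from the data); inactive = the rest.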 Shown is part of a subset that was picked to be rich in actives. Non-standard residues stand in square brackets, D forms with d. Residues, ends and D or L forms follow the SMILES beside them. ξ: configuration not given here. ξM = CSCCC(N)C(=O)O
The compounds below were run against Carboxy-terminal domain RNA polymerase II polypeptide A small phosphatase 1 (Homo sapiens) (UniProt Q9GZU7) (assay: Scp-1 phosphatase inhibitors, primary screen, biochemical, colorimetric, uHTS (AID 493091;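 note: plate controls were DMSO wells with enzyme for no effect and wells lacking enzyme for full effect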)). Conditions: Recombinant Scp1, phosphopeptide, malachite green phosphate absorbance; at 20 µM; active compounds read high.
Chain of Carboxy-terminal domain RNA polymerase II polypeptide A small phosphatase 1 (Homo sapiens) (Q9GZU7 76-261 limits assumed): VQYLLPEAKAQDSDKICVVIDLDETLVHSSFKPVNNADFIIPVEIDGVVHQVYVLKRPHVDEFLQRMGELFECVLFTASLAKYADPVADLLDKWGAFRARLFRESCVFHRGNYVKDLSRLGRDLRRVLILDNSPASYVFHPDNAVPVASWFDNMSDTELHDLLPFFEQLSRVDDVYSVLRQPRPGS
How it was run: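 Test system: SCP-1 catalytic domain; Buffer or medium: Acidic Tris acetate buffer with magnesium and detergent; Also added: Phosphorylated 17-residue peptide substrate; Compound: single 20 µM dose, 1% DMSO; Schedule: enzyme reaction 45 min at room temperature, colour 5 min, stabilisation 30 min; Signal: Phosphate-binding colour reagent, absorbance read at 630 nm.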

inhibition, active:
O=C(Cn1nnc(-c2ccc3c(c2)OCO3)n1)NCc1ccco1 60.1%, O=C(COC(=O)/C=C/c1ccc(Br)o1)Nc1cccc(S(=O)(=O)N2CCOCC2)c1 56%, CC[n+]1c(C)n(-c2ccccc2)c2ccc(NC(C)=O)cc21 59.6%, COc1ccc(Cc2nnc(NC(=O)Cc3cccs3)s2)cc1 87%, CC1CCN(c2ccc(S(=O)(=O)Nc3cc(C(=O)O)cc(C(=O)O)c3)cc2[N+](=O)[O-])CC1 54.5%, COc1ccc(S(=O)(=O)c2c[nH]c(=S)[nH]c2=O)cc1Cl 52.5%, COc1ccc2[nH]c3c(C)c4cc[n+](C)cc4c(C)c3c2c1 64.5%, C=C1c2c(Cl)ccc(O)c2C(O)=C2C(=O)[C@]3(O)C(O)=C(C(N)=O)C(=O)[C@@H](N(C)C)[C@@H]3[C@@H](O)C12 (stereo not given in full) 65.5%, O=C(CNC(=O)C(c1ccccc1)c1ccccc1)N/N=C\c1ccc2c(c1)OCO2 59.5%, CC(=O)Nc1ccccc1Sc1ccc2c3c(cccc13)C(=O)N(c1ccc(C)cc1)C2=O 53.1%, CSc1ccc(/C=N/NC(=O)c2cccc(Cl)c2)cc1 63.9%, COCCNC(=O)Nc1ccc2nc(-c3ccco3)c(-c3ccco3)nc2c1 79.6%, O=c1ccc2c(-c3ccccc3S(=O)(=O)O)c3ccc(O)c(O)c3oc-2c1O 64.1%, Cc1ccn2c(=O)nc(SCC(=O)NCc3ccc4c(c3)OCO4)nc2c1 73.6%, COCCCNc1nc2ccccc2nc1NS(=O)(=O)c1ccc(F)cc1 54.7%, COC(=O)CNC(=O)C(CCSC)NC(C)=O (stereo not given) (Ac-[ξM]-Gly-OMe) 50.3%, Cc1ccc(/C=C/C(=O)Nc2ccc([N+](=O)[O-])c(NC(=O)/C=C/c3ccc(C)o3)c2)o1 53.2%, O=C(NNC(=O)c1ccc2ccccc2c1)c1ccc(Cl)cc1 99.5%

inhibition, inactive:
CCOCCCNC(=S)Nc1ccc2nc(N3CCN(CC)CC3)cc(C)c2c1 -1.55%, COc1ccccc1N(CC(=O)NC1CCCC1)C(=O)C1(C)CC(=O)N=C2C=CC(C)=CN21 (stereo not given) -2.31%, Cc1cccc(N=Nc2c(O)[nH]c3ccc(F)cc23)c1 -10.6%, Cc1ccc(-n2c(O)c(C=Nc3ccc(S(=O)(=O)Nc4ncccn4)cc3)c3ccccc3c2=O)cc1C -12.6%, Cc1ncn2cc(-c3ccc(Cl)cc3Cl)[nH]c(=O)c12 -6.56%, Cc1c(OC(C)C(=O)N[C@@H](Cc2ccccc2)C(=O)O)ccc2c3c(c(=O)oc12)CCCC3 (stereo not given in full) 4.1%, CC1CC(C)CN(CCOc2cccc3ccccc23)C1 (stereo not given) -2.45%, COc1cccc(NC(=O)CCNS(=O)(=O)c2ccc3c(c2)oc(=O)n3C)c1 6.79%, COc1ccc(NC(=O)COC(=O)c2n[nH]c3ccccc23)c(OC)c1 -9.82%, Cn1nc(C(C)(C)C)c([N+](=O)[O-])c1C(N)=O -0.65%, O=C(Oc1ccc2c(c1)CCC2)N1CCOCC1 -4.77%, Cc1nnc(SCC(=O)Nn2cnnc2)s1 -3.13%, O=C(COc1ccc(/C=N/NC(=O)c2ccc(O)cc2)cc1)Nc1ccc([N+](=O)[O-])cc1 -4.15%, CCN(CC)c1ccc(C(=O)NNC(=O)CCc2nc3ccccc3c(=O)[nH]2)cc1 -4.7%, Cc1noc(C)c1NC(=O)Nc1ccc2c(c1)C(=O)N([C@H](C)CO)C[C@H](C)[C@@H](CN(C)C(=O)Nc1ccccc1)O2 35.8%, COc1ccccc1/C=C/C(=O)OCC(=O)NC1CCCCCC1 -7.74%, O=C(COc1ccccc1)Nc1ccc(N2CCN(C(=O)c3cccs3)CC2)cc1 -5.15%, CCOC(=O)C1CCN(S(=O)(=O)c2c(C)noc2C)CC1 -4.7%, COc1ccc(S(=O)(=O)N2CCN(CC(=O)N3CCOCC3)CC2)cc1OC -0.04%, COc1ccc(CCNC(=O)COC(=O)c2cnc(Cl)c(Cl)c2)cc1 -7.74%, O=S(=O)(c1ccc(Br)c2ccccc12)N1CCOCC1 -7.33%, O=C(c1ccccc1F)N1CCN(S(=O)(=O)c2ccc(Br)cc2)CC1 -10.3%, COCCC(=O)N1CCC(Oc2ccc(C(=O)NCc3ccon3)cc2)CC1 -1.77%, O=C(CNC(=O)c1n[nH]c2ccccc12)Nc1cc(Cl)ccc1Cl 5.8%, CN(CCC1CCOCC1)Cc1cn[nH]c1-c1ccc(-c2ccccc2)cc1 -1.75%, Cc1ccc(NC(=O)C(=O)NCc2ccco2)c(C)c1 -2.49%, Cc1ccc(N=Cc2c(O)cc(C)oc2=O)c(C)c1 -1.31%, Cc1cc(=O)[nH]c(N/N=C/c2c(C)nn(-c3ccccc3Cl)c2Cl)n1 -253%, O=C(c1cc(S(=O)(=O)N2CCOCC2)ccc1Cl)N1CCOCC1 -9.49%, O=CN1CCN(C(=O)c2ccc3c(c2)OCO3)CC1 -4.58%, CC(=O)c1cccc(NC(=O)C2COc3ccccc3O2)c1 (stereo not given) -3.69%, O=C(Nc1cccnc1Oc1ncnc2cc(Cl)ccc12)c1ccc(F)cc1 -6.88%, O=C1c2ccccc2S(=O)(=O)N1Cc1c(F)cccc1Cl -6.43%, COc1ccccc1CN(C)C(=O)C1(c2ccc(Cl)cc2)CC1 -10.7%, CCNc1nc(NC(C)C)nc(OCCOC(=O)c2ccccc2)n1 2.19%, NC(=O)CCN1CCN(S(=O)(=O)/C=C/c2ccccc2)CC1 5.89%, CS(=O)(=O)N(CC(=O)NCc1ccco1)c1ccc2c(c1)OCO2 17.7%, O=C1CCC/C=C\C[C@@H](CC(=O)N(CCO)Cc2ccccc2)C(=O)NCCO1 -0.23%, CCN(CC)c1ccc([N+](=O)[O-])cc1C(=O)O -4.84%, CCOC(=O)N1CCN(C(=O)C2CC(c3ccc(F)cc3)=NO2)CC1 (stereo not given) -0.41%, CC(=O)NNC(=O)c1csc(Cc2c(Cl)sc3ccc(Cl)cc23)n1 -4.25%, CN(C)C(CNC(=O)c1ccc(S(=O)(=O)NCc2ccco2)cc1)c1ccccc1 (stereo not given) -0.87%, CCNC(=S)NCC -5.72%, CSc1ccc(Cl)c(C(=O)OCC(=O)N2CCNC2=O)c1 0.5%, Cc1ccc(/C=C/C(=O)Nc2cc(S(=O)(=O)N3CCCCCC3)ccc2OCC(F)(F)F)o1 -9.11%, O=C(Nc1cccc(Br)c1)C1CC(=O)N(C2CCCC2)C1 (stereo not given) -7.74%, CC(C)OC(=O)CN1CCN(c2ccc(Cl)cc2)CC1 4.48%, CCCCCC(=O)Nc1ccc(S(=O)(=O)Nc2ccc(Cl)nn2)cc1 4.6%, O=C(CSc1ccc(-c2ccco2)nn1)Nc1cccc(F)c1 -4.82%, COc1ccc(OCC(=O)NNC(=O)C2CCC2)cc1 0.44%, Cc1ccc(C(=O)Nc2nc(N)n(-c3ccccc3)n2)cc1 -3.84%, O=C(COC(=O)CNC(=O)C1CCCCC1)Nc1cccc(F)c1 -6.06%, O=C(C1CCCO1)N1CCN(S(=O)(=O)c2ccc(Br)cc2)CC1 (stereo not given) -5.02%, O=C(COC(=O)c1ccc(O)cc1)Nc1nccs1 -1.45%, CC1CC(C)CN(S(=O)(=O)c2cccc3nonc23)C1 (stereo not given) -1.81%, CN(CCc1ccccn1)S(=O)(=O)c1ccc2c3c(cccc13)C(=O)N2 0.36%, C=C1CCN([C@H](C(=O)NCc2cc(OC)c(OC)c(OC)c2)C(C)C)S(=O)(=O)c2ccccc21 -5.59%, CC(=O)c1cccc(NC(=O)c2cc(C)nn2-c2ccccc2)c1 -21.8%, Cc1nn(Cc2ccccc2)c(C)c1C(=O)NCCN1C(=O)S/C(=C\c2ccc(F)cc2)C1=O -5.22%, N#CCc1c(C#N)c(N)nc(N2CCCC2)c1C#N -4.92%, CCN(CC)C(=O)CS(=O)CC(=O)Nc1cc(OCCOC)c(Cl)cc1Cl (stereo not given) 1.24%, Cc1noc(C)c1S(=O)(=O)N(C)C[C@H]1Oc2ccc(NC(=O)C3CCCCC3)cc2C(=O)N([C@H](C)CO)C[C@@H]1C -2.33%, Cc1ccc(S(=O)(=O)CCC(=O)OCC(=O)NCCc2ccc(S(N)(=O)=O)cc2)cc1 -5.47%, O=S(=O)(NC(=S)Nc1ccccc1)c1ccc(F)cc1 -7.43%, Nc1ccc2c(c1)C(=Cc1cccnc1)c1ccccc1-2 -0.04%, Cn1c2c(c(=O)n(C)c1=O)C(c1cccc(F)c1)C(C#N)=C(N)O2 (stereo not given) -7.3%, CSc1ccccc1NC(=O)c1cnc2sc(C)cn2c1=O -3.98%, CC(C)NC(=O)NC(=O)COC(=O)c1ccc(NC(=O)CC#N)cc1 -2.24%, CS(=O)(=O)NCc1ccc(C(=O)NCc2ccccc2)cc1 -6.79%, COc1cccc2sc(N(CCCN(C)C)C(=O)CCS(=O)(=O)c3ccccc3)nc12 8.55%, COc1ccccc1C(C)NC(=O)Cc1ccsc1 (stereo not given) 1.45%, N#CCC(=O)N/N=C/c1ccc(SCC(=O)Nc2ccccc2)o1 -8.26%

From PubChem BioAssay AID493091 (Sanford-Burnham Center for Chemical Genomics, 2011)
